Reference: ChEMBL document CHEMBL4017544 (J Med Chem, 2017)
In brackets after ≈: the same amount, converted by molar mass. Activity calls are given as the source filed them. No cut-off for these calls is given here.

Key:
[1] = system: HEK293; assay: Cytotoxicity against HEK293 cells assessed as reduction in cell viability after 24 hrs by MTT assay; assay type: cell-based; details: Homo sapiens, HEK293, 24 h
Outline: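 HEK293 or H9C2 cells grown in high-glucose DMEM with 10% FBS, exposed to compound for 24 h; viability by MTT, IC50 calculated.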

[2] = target: T1, Inhibitor of nuclear factor kappa-B kinase subunit beta (Homo sapiens) (UniProt O14920); assay: Inhibition of IKKbeta (unknown origin) transfected in HEK293 cells assessed as reduction in TNFalpha-induced upregulation of COX2 mRNA expression at 200 to 1000 nM administered 6 hrs after TNFalpha stimulation measured for 24 hrs by quantitative RT-PCR analysis; assay type: cell-based
T1 sequence (whole entry): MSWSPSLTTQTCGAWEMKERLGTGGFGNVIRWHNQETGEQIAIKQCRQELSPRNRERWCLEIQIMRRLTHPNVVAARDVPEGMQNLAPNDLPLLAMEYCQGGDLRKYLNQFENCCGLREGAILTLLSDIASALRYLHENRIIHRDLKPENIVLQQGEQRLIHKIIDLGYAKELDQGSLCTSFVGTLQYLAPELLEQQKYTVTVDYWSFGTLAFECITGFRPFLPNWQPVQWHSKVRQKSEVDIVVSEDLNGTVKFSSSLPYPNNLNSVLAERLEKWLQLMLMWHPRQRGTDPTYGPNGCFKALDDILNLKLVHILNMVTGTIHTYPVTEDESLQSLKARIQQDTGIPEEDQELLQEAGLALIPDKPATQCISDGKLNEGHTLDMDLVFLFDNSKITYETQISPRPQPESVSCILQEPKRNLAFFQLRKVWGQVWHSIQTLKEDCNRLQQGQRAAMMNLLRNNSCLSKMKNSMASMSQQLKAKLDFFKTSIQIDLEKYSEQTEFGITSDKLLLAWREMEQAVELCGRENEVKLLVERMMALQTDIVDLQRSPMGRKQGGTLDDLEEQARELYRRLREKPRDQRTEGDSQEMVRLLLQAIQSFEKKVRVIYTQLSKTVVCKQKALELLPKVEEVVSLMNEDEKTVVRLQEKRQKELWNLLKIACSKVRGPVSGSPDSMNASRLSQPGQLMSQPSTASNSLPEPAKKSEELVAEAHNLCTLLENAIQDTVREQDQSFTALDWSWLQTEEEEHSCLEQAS
Outline: (§1)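 HEK293 cells pretreated with TNF-α (10 ng/mL) for 6 h, then given compound at 200 or 1000 nM for 24 h, in triplicate; iNOS, COX2 and MCP-1 mRNA relative to GAPDH by quantitative RT-PCR, 2−ΔΔCt method; mean ± SD from three experiments.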

[3] = Volume of distribution at steady state in Sprague-Dawley rat at 10 mg/kg, iv measured up to 24 hrs by LC-MS/MS analysis; assay type: ADME, organism-based; details: in vivo, read-out: Vdss
Outline: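 Rats received a single 10 mg/kg i.v. dose. Blood was drawn from the suborbital vein at 0, 2, 5, 15, 30 and 60 min and at 1.5, 2, 4, 6, 8, 12 and 24 h, and plasma was analyzed by LC-MS/MS. n = 3, mean ± SD.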

[4] = target: Kelch-like ECH-associated protein 1 (Homo sapiens) (UniProt Q14145); assay: Inhibition of Keap1/Nrf2 (unknown origin) interaction transfected in HEK293 cells assessed as upregulation of HO-1 mRNA expression at 200 to 1000 nM after 48 hrs by quantitative RT-PCR analysis; assay type: cell-based
Outline: (§2)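 HEK293 cells (ATCC; high-glucose DMEM, 10% FBS) were treated in triplicate for 48 h. For the reporter read-out, cells were transfected with an ARE-dependent luciferase plasmid and luciferase activity was measured. For mRNA, total RNA was extracted with TRIzol and reverse transcribed, and target transcripts were quantified by qRT-PCR relative to GAPDH using the 2−ΔΔCt method. Three independent experiments, mean ± SD.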

[5] = Solubility of compound in saline containing 1% 1,3-propylene glycol/ 1% Tween 80 at 100 uM at pH 7.4 by HPLC analysis; assay type: physicochemical
Outline: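 Solubility was determined by an established HPLC method, in saline alone or in saline containing 1% 1,3-propylene glycol and 1% Tween 80.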

[6] = target: T1, Inhibitor of nuclear factor kappa-B kinase subunit beta (Homo sapiens); assay: Inhibition of IKKbeta (unknown origin) transfected in HEK293 cells assessed as TNFalpha-induced NFkappaB activation at 200 to 1000 nM administered 6 hrs after TNFalpha stimulation measured for 24 hrs by NFkappaB-driven luciferase reporter gene assay; assay type: cell-based
Outline: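 HEK293 cells transfected with an NF-κB-driven luciferase reporter, stimulated with TNF-α and treated in triplicate; luciferase read with a dual-luciferase system.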

[7] = target: T1, Inhibitor of nuclear factor kappa-B kinase subunit beta (Homo sapiens); assay: Inhibition of IKKbeta (unknown origin) transfected in HEK293 cells assessed as reduction in TNFalpha-induced upregulation of MCP1 mRNA expression at 200 to 1000 nM administered 6 hrs after TNFalpha stimulation measured for 24 hrs by quantitative RT-PCR method
[8] = target: T1, Inhibitor of nuclear factor kappa-B kinase subunit beta (Homo sapiens); assay: Inhibition of IKKbeta (unknown origin) transfected in HEK293 cells assessed as reduction in TNFalpha-induced upregulation of iNOS mRNA expression at 200 to 1000 nM administered 6 hrs after TNFalpha stimulation measured for 24 hrs by quantitative RT-PCR analysis; assay type: cell-based; outline: as §1
[9] = target: Kelch-like ECH-associated protein 1 (Homo sapiens) (UniProt Q14145); assay: Inhibition of Keap1/Nrf2 (unknown origin) interaction transfected in HEK293 cells assessed as upregulation of NQO1 mRNA expression at 200 to 1000 nM after 48 hrs by quantitative RT-PCR analysis; assay type: cell-based; outline: as §2
[10] = target: Kelch-like ECH-associated protein 1 (Homo sapiens) (UniProt Q14145); assay: Inhibition of Keap1/Nrf2 (unknown origin) interaction transfected in HEK293 cells assessed as activation of Nrf2 at 200 to 1000 nM after 48 hrs by ARE-driven luciferase reporter gene assay; assay type: cell-based; outline: as §2
[11] = Half life in Sprague-Dawley rat at 10 mg/kg, iv measured up to 24 hrs by LC-MS/MS analysis; assay type: ADME, organism-based; details: in vivo
Outline: (§3)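 Rats dosed intravenously at 10 mg/kg; blood drawn from suborbital vein at 0, 2, 5, 15, 30, 60 min and 1.5, 2, 4, 6, 8, 12, 24 h; plasma levels by LC-MS/MS; parameters from concentration–time profiles, mean ± SD, n = 3.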

[12] = system: HEK293; assay: Effect on Nfr2 mRNA expression in HEK293 cells harboring Keap1 at 200 to 1000 nM after 48 hrs by quantitative RT-PCR analysis; assay type: functional, cell-based; details: Homo sapiens
Outline: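 HEK293 cells treated in triplicate at 200 or 1000 nM for 48 h; Nrf2 mRNA relative to GAPDH by quantitative RT-PCR using the 2−ΔΔCt method; mean ± SD from three experiments.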

[13] = AUC (0 to infinity) in Sprague-Dawley rat at 10 mg/kg, iv measured up to 24 hrs by LC-MS/MS analysis; assay type: ADME, organism-based; parameters: dose 10 mg/kg, route intravenous, time infinity; details: in vivo; outline: as §3
[14] = Cmax in Sprague-Dawley rat at 10 mg/kg, iv measured up to 24 hrs by LC-MS/MS analysis; assay type: ADME, organism-based; parameters: dose 10 mg/kg, route intravenous; details: in vivo; outline: as §3

Chain of Kelch-like ECH-associated protein 1 (Homo sapiens) (Q14145 whole entry): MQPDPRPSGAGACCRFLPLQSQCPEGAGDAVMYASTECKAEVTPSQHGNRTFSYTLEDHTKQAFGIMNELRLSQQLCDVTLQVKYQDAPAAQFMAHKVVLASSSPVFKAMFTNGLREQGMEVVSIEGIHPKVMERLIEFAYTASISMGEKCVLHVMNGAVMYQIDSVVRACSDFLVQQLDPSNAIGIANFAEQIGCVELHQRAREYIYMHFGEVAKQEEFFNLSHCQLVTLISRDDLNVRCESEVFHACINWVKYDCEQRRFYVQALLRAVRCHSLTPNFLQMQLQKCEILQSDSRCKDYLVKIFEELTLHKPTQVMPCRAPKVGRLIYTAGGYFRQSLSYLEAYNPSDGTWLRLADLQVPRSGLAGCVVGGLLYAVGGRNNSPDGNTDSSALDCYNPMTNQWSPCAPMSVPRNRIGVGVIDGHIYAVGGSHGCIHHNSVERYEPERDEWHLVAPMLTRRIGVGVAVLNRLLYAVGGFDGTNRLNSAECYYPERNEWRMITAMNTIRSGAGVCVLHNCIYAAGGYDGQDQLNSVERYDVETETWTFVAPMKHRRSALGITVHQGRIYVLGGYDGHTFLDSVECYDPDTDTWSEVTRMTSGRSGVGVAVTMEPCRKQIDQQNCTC

COC(=O)[C@@H](N)CCC(=O)Nc1ccc(COC2=C(C#N)[C@H](O)[C@]3(C)C4=CC(=O)[C@@H]5[C@@H]6CC(C)(C)CC[C@]6(C(=O)OC)CC[C@@]5(C)[C@]4(C)CC[C@H]3C2(C)C)cc1
IC50 [1]: 56.5 µM | inhibition [2]: Active | Vd [3]: 35.1 L/kg | inhibition [4]: Active | solubility at 100 µM ([5]; saline containing 1% 1,3-propylene glycol/1% Tween 80, pH 7.4): 12.2 mg/mL (≈ 15.8 mM) | inhibition [6]: Active | inhibition [7]: Active | inhibition [8]: Active | inhibition [9]: Active | inhibition [10]: Active | half-life [11]: 1.31 h | Activity [12]: inactive | AUC(0-inf) [13]: 0.531 µg·h/mL | Cmax [14]: 3.02 µg/mL

COC(=O)[C@]12CCC(C)(C)C[C@H]1[C@H]1C(=O)C=C3[C@@]4(C)C=C(C#N)C(=O)C(C)(C)[C@@H]4CC[C@@]3(C)[C@]1(C)CC2 [BARDOXOLONE METHYL]
IC50 [1]: 2.2 µM | inhibition [2]: Active | Vd [3]: 29.1 L/kg | inhibition [4]: Active | solubility ([5]; buffer, pH 7.4, 100 µM): Insoluble | inhibition [6]: Active | inhibition [7]: Active | inhibition [8]: Active | inhibition [9]: Active | inhibition [10]: Active | half-life [11]: 4.41 h | Activity [12]: inactive | AUC(0-inf) [13]: 2.18 µg·h/mL | Cmax [14]: 5.02 µg/mL
